Calls of active or inactive are those of the source. No cut-off for these calls is given here.
Key:
Homo sapiens [1] = organism: Homo sapiens; assay: Selectivity index, ratio of IC50 for human HDAC1 to IC50 for human HDAC6
[2] = biological target: T1, Protein deacetylase HDAC6 (Homo sapiens, UniProt Q9UBN7); assay: Inhibition of human HDAC6 using RHKKAc peptide as substrate
T1 sequence (Q9UBN7 whole entry): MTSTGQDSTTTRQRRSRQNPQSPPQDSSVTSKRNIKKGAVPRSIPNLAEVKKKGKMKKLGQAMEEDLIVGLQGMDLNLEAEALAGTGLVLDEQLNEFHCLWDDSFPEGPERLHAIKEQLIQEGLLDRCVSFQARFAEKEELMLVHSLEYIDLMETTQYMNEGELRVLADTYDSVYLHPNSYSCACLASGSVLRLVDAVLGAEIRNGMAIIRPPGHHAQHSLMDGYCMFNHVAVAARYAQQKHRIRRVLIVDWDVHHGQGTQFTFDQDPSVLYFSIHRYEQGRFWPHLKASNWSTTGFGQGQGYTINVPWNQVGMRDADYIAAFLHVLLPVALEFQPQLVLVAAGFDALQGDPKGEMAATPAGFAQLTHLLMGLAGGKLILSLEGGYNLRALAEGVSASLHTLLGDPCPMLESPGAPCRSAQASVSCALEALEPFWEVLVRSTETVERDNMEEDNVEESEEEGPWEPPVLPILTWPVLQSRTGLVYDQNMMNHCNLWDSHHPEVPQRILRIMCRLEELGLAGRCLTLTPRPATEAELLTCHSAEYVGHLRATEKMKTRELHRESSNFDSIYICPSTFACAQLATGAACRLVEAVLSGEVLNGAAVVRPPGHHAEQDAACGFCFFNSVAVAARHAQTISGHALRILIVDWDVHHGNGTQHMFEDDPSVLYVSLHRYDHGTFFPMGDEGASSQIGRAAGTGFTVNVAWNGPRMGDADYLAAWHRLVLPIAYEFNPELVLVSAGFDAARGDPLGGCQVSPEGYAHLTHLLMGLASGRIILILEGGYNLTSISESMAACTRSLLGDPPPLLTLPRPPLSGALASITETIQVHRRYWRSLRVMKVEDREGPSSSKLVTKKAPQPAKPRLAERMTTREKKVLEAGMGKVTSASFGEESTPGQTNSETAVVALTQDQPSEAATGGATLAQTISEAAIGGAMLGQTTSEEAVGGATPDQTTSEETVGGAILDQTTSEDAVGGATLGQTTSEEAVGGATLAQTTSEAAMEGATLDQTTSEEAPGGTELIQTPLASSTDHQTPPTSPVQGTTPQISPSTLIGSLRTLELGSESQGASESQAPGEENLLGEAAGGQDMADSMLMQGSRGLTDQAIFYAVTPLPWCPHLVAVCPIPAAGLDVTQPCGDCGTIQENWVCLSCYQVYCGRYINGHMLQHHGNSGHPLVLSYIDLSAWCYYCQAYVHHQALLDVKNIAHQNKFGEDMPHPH

Histone deacetylase 8 = biological target: T2, Histone deacetylase 8 (Homo sapiens, UniProt Q9BY41); assay: Inhibition of human HDAC8 using RHKAcKAc peptide as substrate
T2 sequence (Q9BY41 whole entry): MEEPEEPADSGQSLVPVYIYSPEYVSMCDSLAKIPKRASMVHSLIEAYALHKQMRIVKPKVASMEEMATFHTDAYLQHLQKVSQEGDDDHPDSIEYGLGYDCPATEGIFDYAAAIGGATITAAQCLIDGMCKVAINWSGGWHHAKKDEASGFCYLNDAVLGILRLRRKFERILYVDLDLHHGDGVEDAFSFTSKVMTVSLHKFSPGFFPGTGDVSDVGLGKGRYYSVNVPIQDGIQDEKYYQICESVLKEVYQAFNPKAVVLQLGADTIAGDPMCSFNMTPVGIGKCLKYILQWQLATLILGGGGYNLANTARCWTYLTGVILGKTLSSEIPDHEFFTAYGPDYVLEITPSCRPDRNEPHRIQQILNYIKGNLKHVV

Homo sapiens [3] = organism: Homo sapiens; assay: Selectivity index, ratio of IC50 for human HDAC3 to IC50 for human HDAC6
Homo sapiens [4] = organism: Homo sapiens; assay: Selectivity index, ratio of IC50 for human HDAC2 to IC50 for human HDAC6
[5] = biological target: T3, Polyamine deacetylase HDAC10 (Homo sapiens, UniProt Q969S8); assay: Inhibition of human HDAC10 using RHKKAc peptide as substrate
T3 sequence (Q969S8 whole entry): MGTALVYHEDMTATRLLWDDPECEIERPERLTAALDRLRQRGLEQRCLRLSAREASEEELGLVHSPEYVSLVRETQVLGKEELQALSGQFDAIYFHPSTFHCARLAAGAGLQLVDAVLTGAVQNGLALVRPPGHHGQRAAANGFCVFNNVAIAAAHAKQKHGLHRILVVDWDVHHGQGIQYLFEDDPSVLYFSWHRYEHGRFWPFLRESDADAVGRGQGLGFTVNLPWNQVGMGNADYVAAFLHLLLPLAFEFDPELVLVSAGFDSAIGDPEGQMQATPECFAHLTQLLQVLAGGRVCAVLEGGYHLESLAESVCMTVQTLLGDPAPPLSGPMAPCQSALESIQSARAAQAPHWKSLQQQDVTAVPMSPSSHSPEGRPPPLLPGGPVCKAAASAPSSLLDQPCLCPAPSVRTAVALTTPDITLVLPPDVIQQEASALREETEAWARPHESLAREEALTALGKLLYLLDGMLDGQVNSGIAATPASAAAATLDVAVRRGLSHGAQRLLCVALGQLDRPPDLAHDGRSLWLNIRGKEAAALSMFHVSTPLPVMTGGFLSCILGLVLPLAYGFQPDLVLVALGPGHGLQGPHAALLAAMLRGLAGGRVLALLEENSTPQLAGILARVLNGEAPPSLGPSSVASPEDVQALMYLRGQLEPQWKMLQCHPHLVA

[6] = biological target: T4, Protein deacetylase HDAC6 (Homo sapiens) (UniProt Q9UBN7); assay: Inhibition of HDAC6 in human SH-SY5Y cells transfected with pCAX FLAG APP and pRK5-EGFP-Tau P301L plasmids assessed as inhibition of Tau P301L mutant phosphorylation at Ser396 residue at 1 uM after 24 hrs by Western blot analysis; type: cell-based
T4 sequence (whole entry): T1 sequence (Q9UBN7 whole entry)
How it was run: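 SH-SY5Y or Neuro-2a cells cotransfected 24 h with pCAX APP695 and pRK5-EGFP-Tau P301L, then treated 24 h at 1 µM. 20 µg lysate protein immunoblotted for APP and phospho-tau Ser396/Ser404. Mean ± STD of three independent experiments; Student's t-test.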

Homo sapiens [7] = organism: Homo sapiens; assay: Selectivity index, ratio of IC50 for human HDAC10 to IC50 for human HDAC6
Histone deacetylase 1 = Histone deacetylase 1 (Homo sapiens, UniProt Q13547); assay: Inhibition of human HDAC1 using RHKKAc peptide as substrate
Sequence of Histone deacetylase 1 (Q13547 whole entry): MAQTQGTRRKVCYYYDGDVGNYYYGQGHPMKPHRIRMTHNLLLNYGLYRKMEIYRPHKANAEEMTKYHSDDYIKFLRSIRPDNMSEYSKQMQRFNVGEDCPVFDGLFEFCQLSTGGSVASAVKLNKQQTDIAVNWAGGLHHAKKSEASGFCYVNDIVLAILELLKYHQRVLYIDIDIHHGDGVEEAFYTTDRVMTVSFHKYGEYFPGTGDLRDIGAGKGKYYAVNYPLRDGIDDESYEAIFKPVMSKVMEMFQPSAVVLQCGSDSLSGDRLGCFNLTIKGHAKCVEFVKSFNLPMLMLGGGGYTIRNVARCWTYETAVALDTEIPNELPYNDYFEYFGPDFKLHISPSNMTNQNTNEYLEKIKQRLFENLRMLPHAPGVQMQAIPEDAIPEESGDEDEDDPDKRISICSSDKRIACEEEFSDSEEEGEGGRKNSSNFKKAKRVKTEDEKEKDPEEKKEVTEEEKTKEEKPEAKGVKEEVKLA

Histone deacetylase 3 = Histone deacetylase 3 (Homo sapiens, UniProt O15379)
Sequence of Histone deacetylase 3 (O15379 whole entry): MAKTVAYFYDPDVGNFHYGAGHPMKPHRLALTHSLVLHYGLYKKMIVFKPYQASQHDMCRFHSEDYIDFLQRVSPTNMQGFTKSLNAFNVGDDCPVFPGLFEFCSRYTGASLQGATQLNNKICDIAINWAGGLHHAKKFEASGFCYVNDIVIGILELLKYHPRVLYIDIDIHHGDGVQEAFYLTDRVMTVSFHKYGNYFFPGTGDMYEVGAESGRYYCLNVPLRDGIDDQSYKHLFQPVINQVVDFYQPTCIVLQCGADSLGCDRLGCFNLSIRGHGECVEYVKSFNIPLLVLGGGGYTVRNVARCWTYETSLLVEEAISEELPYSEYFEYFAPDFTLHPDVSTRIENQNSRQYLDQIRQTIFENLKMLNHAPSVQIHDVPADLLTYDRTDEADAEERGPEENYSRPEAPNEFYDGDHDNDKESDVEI

Histone deacetylase 2 = Histone deacetylase 2 (Homo sapiens, UniProt Q92769); assay: Inhibition of human HDAC2 using RHKKAc peptide as substrate
Sequence of Histone deacetylase 2 (Q92769 whole entry): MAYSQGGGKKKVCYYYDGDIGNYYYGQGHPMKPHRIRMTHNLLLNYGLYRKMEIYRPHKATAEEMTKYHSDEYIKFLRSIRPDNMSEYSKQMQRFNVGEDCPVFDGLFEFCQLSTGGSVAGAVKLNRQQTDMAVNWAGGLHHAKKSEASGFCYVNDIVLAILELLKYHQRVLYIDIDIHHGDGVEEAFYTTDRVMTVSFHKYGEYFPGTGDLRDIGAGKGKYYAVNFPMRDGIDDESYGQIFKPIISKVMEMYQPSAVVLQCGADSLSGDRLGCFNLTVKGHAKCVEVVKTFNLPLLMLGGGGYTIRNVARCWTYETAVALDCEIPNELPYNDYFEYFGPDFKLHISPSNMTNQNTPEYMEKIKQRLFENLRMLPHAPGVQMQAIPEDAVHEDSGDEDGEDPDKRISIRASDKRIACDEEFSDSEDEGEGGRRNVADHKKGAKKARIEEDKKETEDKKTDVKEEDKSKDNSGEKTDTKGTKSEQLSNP

Homo sapiens [8] = organism: Homo sapiens; assay: Selectivity index, ratio of IC50 for human HDAC8 to IC50 for human HDAC6

| SMILES | Ratio IC50 (Homo sapiens [1]) | IC50 [2] [nM] | IC50 (Histone deacetylase 8) [nM] | Ratio IC50 (Homo sapiens [3]) | Ratio IC50 (Homo sapiens [4]) | IC50 [5] [nM] | inhibition [6] | Ratio IC50 (Homo sapiens [7]) | IC50 (Histone deacetylase 1) [nM] | IC50 (Histone deacetylase 3) [nM] | IC50 (Histone deacetylase 2) [nM] | Ratio IC50 (Homo sapiens [8]) |
| --- | --- | --- | --- | --- | --- | --- | --- | --- | --- | --- | --- | --- |
| O=C(NO)c1ccc(Cn2ccc3cc(C(=O)c4ccc(Cl)cc4)ccc32)cc1 | 710 | 6.73 | 1060 | 984 | 312 | > 100000 | Active | > 14900 | 4780 | 6620 | 2100 | 158 |
| COc1ccc(C(=O)c2ccc3c(ccn3Cc3ccc(C(=O)NO)cc3)c2)cc1 | 559 | 3.92 | 646 | 1060 | 145 | 59800 | Active | 15300 | 2190 | 4150 | 568 | 165 |
| O=C(NO)c1ccc(Cn2ccc3cc(C(=O)c4ccc(F)cc4)ccc32)cc1 | 357 | 9.25 | 1240 | 476 | 552 | > 100000 | Active | > 10800 | 3300 | 4400 | 5110 | 134 |
